Values after ≈ are worked out from the molar mass of the structure shown.
Key:
[1] = Clearance in Balb/c mouse at 3 mg/kg, iv by LC-MS/MS analysis; format: ADME, organism-based; design: dose 3 mg/kg, route intravenous; details: in vivo
[2] = Volume of distribution in Balb/c mouse at 3 mg/kg, iv by LC-MS/MS analysis; format: ADME, organism-based; design: dose 3 mg/kg, route intravenous; details: in vivo
[3] = AUC in Balb/c mouse at 3 mg/kg, iv by LC-MS/MS analysis; format: ADME, organism-based; design: dose 3 mg/kg, route intravenous; details: plasma
[4] = Half life in mouse microsomes at 10 uM by LC-MS/MS analysis; format: ADME, Microsome
Method in brief: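 Mouse microsomes at 1 mg/mL protein, compound 10 μM, 0.1% v/v DMSO final; started with 1 mM NADPH, stopped with DMSO at 0, 10, 30, 60 min. Acetonitrile extraction, centrifugation, LC-MS of supernatant; half-life in min.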

[5] = Metabolic stability in mouse plasma assessed as compound remaining at 10 uM after 24 hrs by LC-MS/MS analysis; format: ADME, cell-free; details: read-out: Stability
Method in brief: (§1)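 Compound at 10 μM in PBS pH 7.4 or neat mouse plasma, 5% v/v DMSO final, incubated 24 h at 37 °C. Samples extracted with acetonitrile and centrifuged; supernatant analysed by LC-MS; reported as % remaining.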

[6] = Half life in Balb/c mouse at 3 mg/kg, iv by LC-MS/MS analysis; format: ADME, organism-based; design: dose 3 mg/kg, route intravenous; details: in vivo
[7] = Initial plasma concentration in Balb/c mouse at 3 mg/kg, iv by LC-MS/MS analysis; format: ADME, organism-based; design: dose 3 mg/kg, route intravenous
[8] = Chemical stability of the compound in PBS buffer assessed as compound remaining at 10 uM at pH 7.4 after 24 hrs by LC-MS/MS analysis; format: physicochemical; details: read-out: Stability; method in brief: as §1
Staphylococcus aureus [9] = assay: Antibacterial activity against Staphylococcus aureus ATCC 29213 by broth microdilution method; format: functional
Method in brief: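 Broth microdilution MIC per CLSI guidelines against S. aureus ATCC 29213; MIC in µg/mL.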

[10] = Half life in CD-1 mouse hepatocytes at 10 uM by LC-MS/MS analysis; format: ADME, cell-based, Hepatocyte
Method in brief: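 Cryopreserved CD-1 mouse hepatocytes (5×10^4 cells), compound 10 μM in duplicate, 0.5% v/v DMSO final; stopped with DMSO at seven time points up to 120 min. Acetonitrile extraction, centrifugation, LC-MS of supernatant; half-life in min.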

[11] = target: T1, Cell division protein FtsZ (Staphylococcus aureus) (UniProt P0A031); assay: Inhibition of Staphylococcus aureus ATCC 29213 FtsZ-mediated cell division phenotype
T1 sequence (whole entry): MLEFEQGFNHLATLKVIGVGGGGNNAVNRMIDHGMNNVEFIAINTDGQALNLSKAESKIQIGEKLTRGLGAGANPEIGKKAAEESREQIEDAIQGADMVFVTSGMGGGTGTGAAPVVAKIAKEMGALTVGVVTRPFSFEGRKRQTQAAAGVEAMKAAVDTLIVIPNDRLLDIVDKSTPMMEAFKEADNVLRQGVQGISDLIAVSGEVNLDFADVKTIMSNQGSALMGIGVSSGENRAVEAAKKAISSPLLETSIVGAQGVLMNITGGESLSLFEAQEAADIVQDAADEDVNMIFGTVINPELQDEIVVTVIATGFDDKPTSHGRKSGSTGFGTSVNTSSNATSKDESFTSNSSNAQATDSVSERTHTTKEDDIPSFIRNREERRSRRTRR
Method in brief: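 S. aureus ATCC 29213 cell division inhibition assay run alongside MIC testing; value is the lowest concentration at which an inhibition of cell division phenotype was seen (µg/mL).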

[12] = Kinetic solubility of the compound in PBS buffer at pH 7.4 after 24 hrs by turbidimetric method; format: physicochemical; details: read-out: Kinetic_solubility
Method in brief: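 Turbidimetric: doubling dilutions in DMSO diluted twenty-fold into PBS pH 7.4, equilibrated 24 h at room temperature, absorbance read at 620 nm. Value is highest concentration with no measurable precipitate.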

Staphylococcus aureus [13] = assay: Antibacterial activity against Staphylococcus aureus harboring FtsZ G196A mutant by broth microdilution method; format: functional
Method in brief: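 S. aureus ATCC 29213 derivative with G196A substitution in FtsZ; MIC by broth microdilution following CLSI guidelines; reported in µg/mL.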

SMILES	MIC (Staphylococcus aureus [9]) [µg/mL]	MIC [11] [µg/mL]	solubility kinetic at 24 h [12] [µg/mL]	MIC (Staphylococcus aureus [13]) [µg/mL]	also measured
NC(=O)c1c(F)ccc(OCc2nc(-c3ccc(OC(F)(F)F)cc3)c(C(F)(F)F)o2)c1F	0.5 (≈ 1.04 µM)	0.5 (≈ 1.04 µM)	–	> 64	–
CCOc1oc(COc2ccc(F)c(C(N)=O)c2F)nc1-c1ccc(Cl)cc1	0.06 (≈ 0.147 µM)	0.03 (≈ 0.0734 µM)	–	> 64	–
NC(=O)c1c(F)ccc(OCc2nc(-c3ccc(Cl)cc3)c(CO)o2)c1F	8 (≈ 20.3 µM)	8 (≈ 20.3 µM)	–	> 64	–
N#Cc1oc(COc2ccc(F)c(C(N)=O)c2F)nc1-c1ccc(C(F)(F)F)cc1	2 (≈ 4.72 µM)	4 (≈ 9.45 µM)	–	> 64	–
NC(=O)c1c(F)ccc(O[C@H](CO)c2nc(-c3ccc(C(F)(F)F)cc3)c(Br)o2)c1F	0.12 (≈ 0.237 µM)	0.25 (≈ 0.493 µM)	–	4 (≈ 7.89 µM)	–
NC(=O)c1c(F)ccc(OC(CO)c2nc(-c3ccc(Cl)cc3)c(Br)o2)c1F (racemic)	0.25 (≈ 0.528 µM)	0.25 (≈ 0.528 µM)	–	–	–
CN(C)CCC(Oc1ccc(F)c(C(N)=O)c1F)c1nc(-c2ccc(C(F)(F)F)cc2)c(Br)o1 (racemic)	8 (≈ 14.6 µM)	16 (≈ 29.2 µM)	–	–	–
NC(=O)c1c(F)ccc(OC(COC(=O)N2CCNCC2)c2nc(-c3ccc(C(F)(F)F)cc3)c(Br)o2)c1F (racemic)	–	–	200 (≈ 323 µM)	–	–
C=CCc1oc(COc2ccc(F)c(C(N)=O)c2F)nc1-c1ccc(Cl)cc1	0.06 (≈ 0.148 µM)	0.06 (≈ 0.148 µM)	–	> 64	–
NC(=O)c1c(F)ccc(OCc2nc(-c3ccc(O)cc3)co2)c1F	8 (≈ 23.1 µM)	8 (≈ 23.1 µM)	–	> 64	–
NC(=O)c1c(F)ccc(OCc2nc3cc(Cl)cnc3s2)c1F	1 (≈ 2.81 µM)	0.5 (≈ 1.41 µM)	–	> 64	–

Continued, in another order:

MIC (Staphylococcus aureus [9]) [µg/mL]	MIC [11] [µg/mL]	solubility kinetic at 24 h [12] [µg/mL]	SMILES	MIC (Staphylococcus aureus [13]) [µg/mL]	also measured
0.03 (≈ 0.0737 µM)	0.015 (≈ 0.0369 µM)	–	CCCc1oc(COc2ccc(F)c(C(N)=O)c2F)nc1-c1ccc(Cl)cc1	–	clearance [1]: 137 mL/min/kg; Vd [2]: 5 L/kg; AUC [3]: 400 ng·h/mL; half-life at 10 µM [4]: 68.2 min; remaining at 24 h, 10 µM [5]: 101%; half-life [6]: 25 min; C0 [7]: 1200 ng/mL; remaining at 24 h, 10 µM [8]: 98%; half-life at 10 µM [10]: 17.9 min
> 64	–	–	CC(C)(Oc1ccc(F)c(C(N)=O)c1F)c1nc(-c2ccc(Cl)cc2)c(Br)o1	–	–
1 (≈ 1.87 µM)	1 (≈ 1.87 µM)	50 (≈ 93.4 µM)	NC(=O)c1c(F)ccc(OC(CCCO)c2nc(-c3ccc(C(F)(F)F)cc3)c(Br)o2)c1F (racemic)	–	–
0.5 (≈ 0.907 µM)	0.5 (≈ 0.907 µM)	100 (≈ 181 µM)	NC(=O)c1c(F)ccc(OC(CC(O)CO)c2nc(-c3ccc(C(F)(F)F)cc3)c(Br)o2)c1F (racemic)	–	–
–	–	800 (≈ 1320 µM)	NC(=O)c1c(F)ccc(OC(COC(=O)NCC(=O)O)c2nc(-c3ccc(C(F)(F)F)cc3)c(Br)o2)c1F (racemic)	–	–
2 (≈ 4.24 µM)	1 (≈ 2.12 µM)	–	CCC(Oc1ccc(F)c(C(N)=O)c1F)c1nc(-c2ccc(Cl)cc2)c(Br)o1 (racemic)	–	–
–	–	> 800	NC(=O)c1c(F)ccc(OC(COP(=O)(O)O)c2nc(-c3ccc(C(F)(F)F)cc3)c(Br)o2)c1F (racemic)	–	–
8 (≈ 14.6 µM)	8 (≈ 14.6 µM)	400 (≈ 728 µM)	NC(=O)c1c(F)ccc(OC(CCC(=O)O)c2nc(-c3ccc(C(F)(F)F)cc3)c(Br)o2)c1F (racemic)	–	–
–	–	800 (≈ 1290 µM)	NC(=O)c1c(F)ccc(OC(COC(=O)Nc2nnn[nH]2)c2nc(-c3ccc(C(F)(F)F)cc3)c(Br)o2)c1F (racemic)	–	–
0.5 (≈ 0.91 µM)	0.5 (≈ 0.91 µM)	25 (≈ 45.5 µM)	CC(=O)OCC(Oc1ccc(F)c(C(N)=O)c1F)c1nc(-c2ccc(C(F)(F)F)cc2)c(Br)o1 (racemic)	–	–
–	–	200 (≈ 329 µM)	NC(=O)c1c(F)ccc(OC(COC(=O)CCC(=O)O)c2nc(-c3ccc(C(F)(F)F)cc3)c(Br)o2)c1F (racemic)	–	–
0.5 (≈ 1.27 µM)	0.5 (≈ 1.27 µM)	–	COc1oc(COc2ccc(F)c(C(N)=O)c2F)nc1-c1ccc(Cl)cc1	–	–
